Data set [1] can be described thus: Cytotoxicity against african green monkey Vero cells after 3 days by MTT assay. It is filed as cell-based. Conditions: chlorocebus sabaeus, read-out: MNCC. The procedure, abridged: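 Confluent Vero monolayers were exposed in triplicate to serial sample dilutions in DMEM with 2% FBS (pH 7.2) for 3 days. MTT was then added for 4 h and the formazan dissolved in DMSO. OD was read at 540 and 630 nm against untreated control. The maximal noncytotoxic concentration was taken as the highest concentration showing no cytotoxic effect.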

In a further data set the test system is Human alphaherpesvirus 1. The experiment in a line: Antiviral activity against HSV1 infected in african green monkey Vero cells assessed as inhibition of virus-induced cytopathic effect after 3 days by crystal violet staining. It counts as functional. The procedure, abridged:
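Vero cells grown 24 h in 24-well plates, then infected with 30 PFU HSV-1 together with serial sample dilutions in DMEM containing 2% FBS, adjusted to pH 7.2 with NaHCO3 and Hepes. Overlay medium held 1% methylcellulose. After 3 days, cells were fixed with formalin, stained with crystal violet, and plaques counted. The concentration giving 100% plaque reduction versus untreated infected control was read from graphic plots.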

Calls of active or inactive are those of the source. The rule behind the calls is not given here.

With `COc1cc([C@@H]2c3cc(O)c(OC)cc3C[C@H](CO)[C@H]2CO[C@@H]2O[C@H](CO)[C@@H](O)[C@H](O)[C@H]2O)ccc1O`, the MNTC at 72 h in data set [1] came to 380 µM. For the same compound, the inhibition result in the data set with Human alphaherpesvirus 1 is “inactive”.

For `CC(C)(O)C1CC=C(C(=O)O)CC1` (racemic), the MNTC at 72 h in data set [1] was greater than 1090 µM. Further, the inhibition entry in the data set with Human alphaherpesvirus 1 was “inactive”.

With `Nc1nc2c(ncn2COCCO)c(=O)[nH]1` [ACYCLOVIR], in the data set on Human alphaherpesvirus 1, the “Concentration giving 100% plaque reduction (IC100)” value is 0.0043 mM.

Consider `Cc1cc(=O)c2c(O)cc(O[C@@H]3O[C@H](COC(=O)C4=CC[C@H](C(C)(C)O)CC4)[C@@H](O)[C@H](O)[C@H]3O)cc2o1` [CYPELLOCARPA C], for which the MNTC at 72 h in data set [1] is greater than 380 µM. In the data set with Human alphaherpesvirus 1, the inhibition result was “inactive”.

On to `CC(C)(O)[C@H]1CC=C(C(=O)OC[C@H]2O[C@@H](Oc3cc(C(=O)O)cc(O)c3O)[C@H](O)[C@@H](O)[C@@H]2O)CC1` [CYPELLOCARPIN A], for which the MNTC at 72 h in data set [1] was 30 µM. Besides, the inhibition entry in the data set on Human alphaherpesvirus 1 was “inactive”.

`CC1(O)CC(=O)c2c(O)cc(O[C@@H]3O[C@H](COC(=O)C4=CC[C@H](C(C)(C)O)CC4)[C@@H](O)[C@H](O)[C@H]3O)cc2O1` (stereo partly specified) [CYPELLOCARPIN B]: the MNTC at 72 h in data set [1] was 20 µM. In addition, in the data set with Human alphaherpesvirus 1, the inhibition entry was “inactive”.

Regarding `CC(C)(O)[C@H]1CC=C(C(=O)OC[C@H]2O[C@@H](O)[C@H](O)[C@@H](O)[C@@H]2O)CC1` [EUCALMAIDIN A], the MNTC at 72 h in data set [1] was greater than 580 µM. Moreover, in the data set with Human alphaherpesvirus 1, the inhibition entry is “inactive”.

As to `CC(C)(O)[C@H]1CC=C(C(=O)OC[C@H]2O[C@@H](Oc3c(O)cc(C(=O)O)cc3O)[C@H](O)[C@@H](O)[C@@H]2O)CC1` [EUCALMAIDIN B], the MNTC at 72 h in data set [1] was found to be 400 µM. The inhibition result in the data set with Human alphaherpesvirus 1 was “inactive”.

On to `COc1cc(C(=O)O)cc(OC)c1O[C@@H]1O[C@H](COC(=O)C2=CC[C@H](C(C)(C)O)CC2)[C@@H](O)[C@H](O)[C@H]1O` [EUCALMAIDIN C], for which, in data set [1], the MNTC at 72 h was 380 µM. The inhibition entry with Human alphaherpesvirus 1 was “inactive”.

For `O=c1c(O)c(-c2ccc(O)c(O)c2)oc2cc(O)cc(O)c12` [QUERCETIN], in data set [1], the MNTC at 72 h was less than 20 µM. In the data set on Human alphaherpesvirus 1, the “Concentration giving 100% plaque reduction (IC100)” value was 0.33 mM.

With `C[C@@H]1O[C@@H](Oc2c(-c3ccc(O)c(O)c3)oc3cc(O)cc(O)c3c2=O)[C@H](O)[C@H](O)[C@H]1O` [QUERCITRIN], the MNTC at 72 h in data set [1] is 10 µM. Also, in the data set on Human alphaherpesvirus 1, the inhibition entry is “inactive”.

These data come from ChEMBL document CHEMBL1154307, “Eucalmaidins A-E, (+)-oleuropeic acid derivatives from the fresh leaves of Eucalyptus maideni” (J Nat Prod, 2009).
